Experimental data from different studies.
Compare with care: the assays were run in different laboratories.
Matrix: plasma

SMILES	system	setting	Tmax [h]
CC1(C)CC[C@]2(NC(=O)C(C)(F)F)CC[C@]3(C)[C@H](C(=O)C=C4[C@@]5(C)C=C(C#N)C(=O)C(C)(C)[C@@H]5CC[C@]43C)[C@@H]2C1	human	oral, 150 mg, single dose	12
COc1ccc(F)cc1C(=O)NCc1ccc(-c2nn([C@@H](C)C(F)(F)F)c(N)c2C(N)=O)cc1	male human	oral, 200 mg, single dose	5
CC(=O)N(C)[C@H]1CCN(C(=O)c2cnc3c(c2)C[C@](C)(c2ccc(F)cc2)N3)C1	male human	oral, 15 mg, multiple doses, once daily, steady state	1.14
CC(C)n1cc(C#N)c2cc(-n3cc(C(=O)O)cn3)ccc21	human	oral, 200 mg, single dose, fasted, healthy volunteers	4.01
OC[C@H]1O[C@@H](c2cc(Cc3ccc(C4CC4)cc3)c(Cl)c3c2CCO3)[C@H](O)[C@@H](O)[C@@H]1O	human	oral, 0.3 mg, single dose, fasted, healthy volunteers	1.25
C[C@@H](Oc1ccc(S(C)(=O)=O)cc1C(=O)N1C[C@@H]2C[C@]2(c2cc(C(F)(F)F)on2)C1)C(F)(F)F	human	oral, 10 mg, single dose, fasted	3.5
COc1ccc2c(c1)CN(C(=O)CCN1CCC(Cc3ccccc3)CC1)CC[S@@+]2[O-]	male human	intravenous, 0.05 mg/kg, healthy volunteers	0
N#Cc1cccc(-c2ccc3ncc(-c4cc(F)cc(F)c4)c(N4CCC(N)CC4)c3c2)c1O	male human	intravenous, 50 µg	0.03
O=C(COc1ccc(Cl)cc1)NC12CC(c3nnc([C@H]4C[C@@H](OC(F)(F)F)C4)o3)(C1)C2	human	oral, 260 mg, multiple doses, once daily, steady state, healthy volunteers	3
